{"source": "ChEMBL document CHEMBL2311350", "about": "“Discovery of a novel phenylethyl benzamide glucokinase activator for the treatment of type 2 diabetes mellitus” (Bioorg Med Chem Lett, 2013)", "key": {"Mus musculus [1]": {"species": "Mus musculus", "test": "Antidiabetic activity in ob/ob mouse assessed as reduction in basal glucose level measured after acute treatment", "type": "functional, organism-based", "in_short": "(§1)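 Basal blood glucose change followed after acute oral dosing in non-diabetic C57BL/J6 or diabetic ob/ob mice.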"}, "Mus musculus [2]": {"species": "Mus musculus", "test": "Antidiabetic activity in ob/ob mouse assessed as reduction in blood glucose level measured after subchronic treatment", "type": "functional, organism-based", "in_short": "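ob/ob mice dosed orally and repeatedly in a subchronic study. Blood glucose, serum lipids and body weight were monitored.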"}, "Mus musculus [3]": {"species": "Mus musculus", "test": "Antidiabetic activity in C57BL/J mouse assessed as reduction in basal glucose level measured after acute treatment", "type": "functional, organism-based", "in_short": "as §1"}, "[4]": {"molecular_target": "T1, Hexokinase-2 (Homo sapiens) (UniProt P52789)", "T1 sequence (whole entry)": "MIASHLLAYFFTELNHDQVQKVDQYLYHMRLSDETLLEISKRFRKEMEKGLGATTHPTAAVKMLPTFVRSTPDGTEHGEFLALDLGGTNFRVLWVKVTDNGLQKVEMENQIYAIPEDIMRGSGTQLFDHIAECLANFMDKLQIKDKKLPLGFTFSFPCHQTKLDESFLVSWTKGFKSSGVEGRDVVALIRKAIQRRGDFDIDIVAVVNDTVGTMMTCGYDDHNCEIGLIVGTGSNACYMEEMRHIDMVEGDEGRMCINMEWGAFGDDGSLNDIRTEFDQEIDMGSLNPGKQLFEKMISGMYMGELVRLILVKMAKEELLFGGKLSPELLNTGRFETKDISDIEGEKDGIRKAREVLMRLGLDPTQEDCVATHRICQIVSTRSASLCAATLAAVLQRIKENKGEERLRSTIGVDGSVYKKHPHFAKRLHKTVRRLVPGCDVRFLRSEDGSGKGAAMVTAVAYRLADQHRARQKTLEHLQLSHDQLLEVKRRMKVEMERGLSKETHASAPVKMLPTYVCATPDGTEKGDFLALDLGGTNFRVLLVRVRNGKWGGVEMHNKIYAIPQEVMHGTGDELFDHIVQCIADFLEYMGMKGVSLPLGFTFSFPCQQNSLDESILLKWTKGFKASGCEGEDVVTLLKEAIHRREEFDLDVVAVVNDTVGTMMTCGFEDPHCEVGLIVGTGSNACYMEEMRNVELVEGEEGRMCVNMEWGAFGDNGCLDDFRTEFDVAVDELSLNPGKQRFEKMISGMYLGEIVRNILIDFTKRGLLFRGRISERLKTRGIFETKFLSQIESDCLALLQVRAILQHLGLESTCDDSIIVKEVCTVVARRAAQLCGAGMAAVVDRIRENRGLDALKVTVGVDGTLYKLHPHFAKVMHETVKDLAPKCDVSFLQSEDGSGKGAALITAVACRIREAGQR", "test": "Induction of hexokinase 2 (unknown origin)", "in_short": "(§2)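 Selectivity tested in enzymatic hexokinase 1 and hexokinase 2 activity assays.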"}, "[5]": {"molecular_target": "T2, Hexokinase-1 (Homo sapiens) (UniProt P19367)", "T2 sequence (whole entry)": "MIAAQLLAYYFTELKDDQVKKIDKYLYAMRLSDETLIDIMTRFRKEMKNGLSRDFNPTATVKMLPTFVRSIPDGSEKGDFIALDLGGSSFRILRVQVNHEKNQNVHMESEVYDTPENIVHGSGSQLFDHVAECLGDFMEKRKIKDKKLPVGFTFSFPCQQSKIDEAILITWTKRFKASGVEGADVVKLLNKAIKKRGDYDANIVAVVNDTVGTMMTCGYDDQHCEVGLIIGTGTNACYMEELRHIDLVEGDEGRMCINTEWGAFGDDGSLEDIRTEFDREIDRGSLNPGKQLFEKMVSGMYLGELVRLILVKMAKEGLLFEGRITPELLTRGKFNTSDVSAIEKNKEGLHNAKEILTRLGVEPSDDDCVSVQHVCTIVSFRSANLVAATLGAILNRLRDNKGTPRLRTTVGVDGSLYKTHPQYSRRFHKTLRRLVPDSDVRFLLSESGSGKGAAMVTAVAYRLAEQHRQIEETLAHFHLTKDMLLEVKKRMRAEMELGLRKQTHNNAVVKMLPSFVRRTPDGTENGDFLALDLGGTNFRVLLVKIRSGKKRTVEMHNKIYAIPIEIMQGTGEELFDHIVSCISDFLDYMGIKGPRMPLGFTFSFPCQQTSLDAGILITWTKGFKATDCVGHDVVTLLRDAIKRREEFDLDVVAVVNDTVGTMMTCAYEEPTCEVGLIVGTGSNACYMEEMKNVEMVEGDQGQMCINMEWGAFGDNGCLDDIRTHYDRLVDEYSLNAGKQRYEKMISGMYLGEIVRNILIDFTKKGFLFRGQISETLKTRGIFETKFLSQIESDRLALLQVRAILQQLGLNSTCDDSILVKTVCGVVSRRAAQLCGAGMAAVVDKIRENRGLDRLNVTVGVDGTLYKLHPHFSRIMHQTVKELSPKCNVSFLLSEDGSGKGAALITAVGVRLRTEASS", "test": "Induction of hexokinase 1 (unknown origin)", "in_short": "as §2"}, "MIN6": {"test_system": "MIN6", "test": "Induction of insulin secretion in mouse MIN6 cells", "type": "functional, cell-based", "in_short": "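Glucose-dependent insulin secretion measured in the mouse pancreatic beta-cell line MIN-6 across glucose levels.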"}, "[6]": {"molecular_target": "T3, Hexokinase-4 (Homo sapiens) (UniProt P35557)", "T3 sequence (whole entry)": "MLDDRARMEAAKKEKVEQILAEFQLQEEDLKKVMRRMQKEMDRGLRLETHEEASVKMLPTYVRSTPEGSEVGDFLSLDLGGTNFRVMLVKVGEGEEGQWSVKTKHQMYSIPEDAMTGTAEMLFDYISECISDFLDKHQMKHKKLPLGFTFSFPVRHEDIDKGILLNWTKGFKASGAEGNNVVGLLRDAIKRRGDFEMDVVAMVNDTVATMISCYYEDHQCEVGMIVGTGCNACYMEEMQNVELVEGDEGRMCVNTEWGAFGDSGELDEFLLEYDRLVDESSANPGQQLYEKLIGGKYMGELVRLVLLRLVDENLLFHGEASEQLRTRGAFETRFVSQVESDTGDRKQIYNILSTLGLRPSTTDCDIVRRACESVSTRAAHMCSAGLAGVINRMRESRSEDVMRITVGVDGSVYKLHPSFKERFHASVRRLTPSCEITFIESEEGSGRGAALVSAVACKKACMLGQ", "test": "Induction of human pancreatic glucokinase activity assessed as half maximal saturation concentration of glucose at 5 mM glucose concentration", "in_short": "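Enzymatic assay with purified recombinant human pancreatic or liver glucokinase, read as fold increase in activity at 5.0 mM glucose. EC50 is the mean of at least duplicate runs. For the pancreatic enzyme, glucose S0.5 and Vmax were also determined.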"}, "Mus musculus [7]": {"species": "Mus musculus", "test": "Increase in oral glucose tolerance in C57BL/J mouse", "type": "functional, organism-based", "in_short": "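C57BL/J6 mice given oral dosing followed by an oral glucose tolerance test. Plasma glucose was tracked over time and glucose AUC reduction calculated. Several doses were tested, including 50 and 150 mg/kg. Hypoglycemia risk was judged from the glucose profiles.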"}}, "note": "Calls of active or inactive are those of the source. No cut-off for these calls is given here.", "data": [{"compound": "COC[C@H](C)Oc1cc(CCc2c(F)cccc2F)cc(C(=O)Nc2ccc(C(=O)O)cn2)c1", "values": [{"measurement": "Activity", "setting": "Mus musculus [1]", "value": "Active"}, {"measurement": "Activity", "setting": "Mus musculus [2]", "value": "Active"}, {"measurement": "Activity", "setting": "Mus musculus [3]", "value": "Active"}, {"measurement": "Activity", "setting": "[4]", "value": "inactive"}, {"measurement": "Activity", "setting": "[5]", "value": "inactive"}, {"measurement": "Activity", "setting": "MIN6", "value": "Dose-dependent effect"}, {"measurement": "Activity", "setting": "[6]", "value": "Active"}, {"measurement": "Activity", "setting": "Mus musculus [7]", "value": "Dose-dependent effect"}]}]}
